Assay results reported in ChEMBL document CHEMBL1156775 (J Med Chem, 2010).

Assays:
Homo sapiens [1] = species: Homo sapiens; test: Selectivity ratio of Ki for human kappa opioid receptor to Ki for human mu opioid receptor
Homo sapiens [2] = species: Homo sapiens; test: Selectivity ratio of Ki for human delta opioid receptor to Ki for human mu opioid receptor
Mu-type opioid receptor = Mu-type opioid receptor (Homo sapiens, UniProt P35372); test: Displacement of [3H]DAMGO from human mu opioid receptor expressed in CHO cells; format: cell-based
[3] = target: Kappa-type opioid receptor (Homo sapiens, UniProt P41145); test: Displacement of [3H]U69593 from human kappa opioid receptor expressed in CHO cells; format: cell-based
[4] = target: Delta-type opioid receptor (Homo sapiens, UniProt P41143); test: Displacement of [3H]naltrindole from human delta opioid receptor expressed in CHO cells; format: cell-based
Procedure, shortened: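 CHO cells stably expressing a single human opioid receptor were grown in DMEM with 10% FBS and penicillin/streptomycin at 37 °C in 5% CO2. Their membranes were incubated with radioligand and 12 concentrations of test compound at 25 °C in 50 mM Tris-HCl, pH 7.5.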

Mu-type opioid receptor, sequence (P35372 whole entry): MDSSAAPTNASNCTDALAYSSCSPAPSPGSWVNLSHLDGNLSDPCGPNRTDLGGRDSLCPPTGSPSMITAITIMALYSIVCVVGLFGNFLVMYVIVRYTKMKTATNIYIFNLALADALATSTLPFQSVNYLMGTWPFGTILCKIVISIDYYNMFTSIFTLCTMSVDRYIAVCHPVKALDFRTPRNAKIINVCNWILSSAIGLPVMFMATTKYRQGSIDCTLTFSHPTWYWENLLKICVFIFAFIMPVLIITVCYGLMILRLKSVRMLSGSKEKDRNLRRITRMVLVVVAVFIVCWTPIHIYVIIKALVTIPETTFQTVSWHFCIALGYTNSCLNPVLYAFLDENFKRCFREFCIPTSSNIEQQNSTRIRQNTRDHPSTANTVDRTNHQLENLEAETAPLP
Delta-type opioid receptor, sequence (P41143 whole entry): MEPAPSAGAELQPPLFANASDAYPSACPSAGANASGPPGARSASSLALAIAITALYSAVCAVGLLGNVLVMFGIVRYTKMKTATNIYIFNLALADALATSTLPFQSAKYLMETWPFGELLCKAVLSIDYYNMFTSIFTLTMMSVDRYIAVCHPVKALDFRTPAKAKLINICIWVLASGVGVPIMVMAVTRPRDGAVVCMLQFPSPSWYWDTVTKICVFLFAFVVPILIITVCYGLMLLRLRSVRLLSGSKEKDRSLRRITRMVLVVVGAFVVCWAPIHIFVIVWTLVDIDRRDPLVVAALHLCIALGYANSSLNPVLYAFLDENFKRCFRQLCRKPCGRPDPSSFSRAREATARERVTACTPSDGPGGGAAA
Kappa-type opioid receptor, sequence (P41145 whole entry): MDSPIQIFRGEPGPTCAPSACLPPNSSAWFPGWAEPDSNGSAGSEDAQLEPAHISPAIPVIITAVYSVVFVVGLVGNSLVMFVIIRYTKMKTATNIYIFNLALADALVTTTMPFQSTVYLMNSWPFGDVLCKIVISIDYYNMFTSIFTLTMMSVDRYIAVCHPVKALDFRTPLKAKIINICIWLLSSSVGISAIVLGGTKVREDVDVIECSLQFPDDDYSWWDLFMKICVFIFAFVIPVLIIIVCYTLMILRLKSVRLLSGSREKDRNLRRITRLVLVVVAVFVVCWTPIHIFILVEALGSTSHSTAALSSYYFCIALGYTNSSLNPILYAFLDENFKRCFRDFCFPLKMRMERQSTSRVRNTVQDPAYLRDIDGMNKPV

Structure (SMILES)	Ratio Ki (Homo sapiens [1])	Ratio Ki (Homo sapiens [2])	Ki (Mu-type opioid receptor) [nM]	Ki [3] [nM]	Ki [4] [nM]
Oc1cc2c(cc1CNCCCCCCCCNCc1cc3c(cc1O)[C@@]14CCCC[C@H]1[C@@H](C3)N(CC1CCC1)CC4)C[C@@H]1[C@@H]3CCCC[C@]23CCN1CC1CCC1	2	42	24	40	1000
Oc1cc2c(cc1CNCCCCNCc1cc3c(cc1O)[C@@]14CCCC[C@H]1[C@@H](C3)N(CC1CCC1)CC4)C[C@@H]1[C@@H]3CCCC[C@]23CCN1CC1CCC1	0.7	28	6.8	4.9	190
CCCCC(O)c1cc2c(cc1O)[C@@]13CCCC[C@H]1[C@@H](C2)N(CC1CCC1)CC3 (mixture of isomers)	1	6	17	13	72
COc1ccc(CN(Cc2ccc(OC)cc2)c2ccc3c(c2)[C@@]24CCCC[C@H]2[C@@H](C3)N(CC2CC2)CC4)cc1	2	48	2.5	3.9	120
O=C(Nc1ccccc1)Nc1ccc2c(c1)[C@@]13CCCC[C@H]1[C@@H](C2)N(CC1CC1)CC3	0.5	4	3.9	1.6	16
OCCCCCCCCCCC(O)c1cc2c(cc1O)[C@@]13CCCC[C@H]1[C@@H](C2)N(CC1CCC1)CC3 (mixture of isomers)	1	23	36	26	610
O/N=C\c1cc2c(cc1O)[C@@]13CCCC[C@H]1[C@@H](C2)N(CC1CCC1)CC3	0.16	47			
CCCNCc1cc2c(cc1O)[C@@]13CCCC[C@H]1[C@@H](C2)N(CC1CCC1)CC3	1		330	350	> 10000
CN1CC[C@]23CCCC[C@H]2[C@H]1Cc1ccc(OC(=O)Nc2ccc(I)cc2)cc13	15	4	0.34	5.2	160
Ic1ccc(CNc2ccc3c(c2)[C@@]24CCCC[C@H]2[C@@H](C3)N(CC2CCC2)CC4)cc1	1.1	35	5.4	5.8	190
O=C(Nc1ccc(I)cc1)Nc1ccc2c(c1)[C@@]13CCCC[C@H]1[C@@H](C2)N(CC1CC1)CC3	0.5	4	23	12	94
OCc1cc2c(cc1O)[C@@]13CCCC[C@H]1[C@@H](C2)N(CC1CCC1)CC3	0.25		360	86	> 10000
CCC(O)c1cc2c(cc1O)[C@@]13CCCC[C@H]1[C@@H](C2)N(CC1CCC1)CC3 (mixture of isomers)	0.3		180	72	> 10000
Oc1cc2c(cc1CNCCCCCCNCc1cc3c(cc1O)[C@@]14CCCC[C@H]1[C@@H](C3)N(CC1CCC1)CC4)C[C@@H]1[C@@H]3CCCC[C@]23CCN1CC1CCC1	0.5	12	76	37	850
O=C(Nc1ccc(I)cc1)Oc1ccc2c(c1)[C@@]13CCCC[C@H]1[C@@H](C2)N(CC1CCC1)CC3	1	68	1.1	0.99	67
c1ccc(Nc2ccc3c(c2)[C@@]24CCCC[C@H]2[C@@H](C3)N(CC2CCC2)CC4)cc1	1	2	1.7	1.5	39
Ic1ccc(CNc2ccc3c(c2)[C@@]24CCCC[C@H]2[C@@H](C3)N(CC2CC2)CC4)cc1			0.71	0.79	34
COc1ccc(CNc2ccc3c(c2)[C@@]24CCCC[C@H]2[C@@H](C3)N(CC2CC2)CC4)cc1	2	65	0.31	0.51	20

Structure (SMILES)	Ratio Ki (Homo sapiens [1])	Ratio Ki (Homo sapiens [2])	Ki (Mu-type opioid receptor) [nM]	Ki [3] [nM]	Ki [4] [nM]
CN1CC[C@]23CCCC[C@H]2[C@H]1Cc1ccc(NC(=O)Nc2ccc(I)cc2)cc13	16	18	17	280	300
c1ccc(CNc2ccc3c(c2)[C@@]24CCCC[C@H]2[C@@H](C3)N(CC2CCC2)CC4)cc1	1.6	76	1.7	2.8	130
O=C(Nc1ccc(I)cc1)Oc1ccc2c(c1)[C@@]13CCCC[C@H]1[C@@H](C2)N(CC1CC1)CC3	1	24	0.58	0.6	14.6
O=C(CCCCC(=O)NCc1cc2c(cc1O)[C@@]13CCCC[C@H]1[C@@H](C2)N(CC1CCC1)CC3)NCc1cc2c(cc1O)[C@@]13CCCC[C@H]1[C@@H](C2)N(CC1CCC1)CC3	1	21	36	30	
CN1CC[C@]23CCCC[C@H]2[C@H]1Cc1cc2c(cc13)OCN(Cc1ccccc1)C2	3		110	310	> 10000
c1ccc(CNc2ccc3c(c2)[C@@]24CCCC[C@H]2[C@@H](C3)N(CC2CC2)CC4)cc1	1.4	112	0.26	0.34	29
Ic1ccc(CN(Cc2ccc(I)cc2)c2ccc3c(c2)[C@@]24CCCC[C@H]2[C@@H](C3)N(CC2CCC2)CC4)cc1	1	60	16	16	960
CCN(CCCCCCN(CC)Cc1cc2c(cc1O)[C@@]13CCCC[C@H]1[C@@H](C2)N(CC1CCC1)CC3)Cc1cc2c(cc1O)[C@@]13CCCC[C@H]1[C@@H](C2)N(CC1CCC1)CC3	1	13	64	54	710
CN1CC[C@]23CCCC[C@H]2[C@H]1Cc1cc(CNCc2ccccc2)c(O)cc13	2		190	380	> 10000
Oc1cc2c(cc1C(O)CCCCC(O)c1cc3c(cc1O)[C@@]14CCCC[C@H]1[C@@H](C3)N(CC1CCC1)CC4)C[C@@H]1[C@@H]3CCCC[C@]23CCN1CC1CCC1 (mixture of isomers)	1	24	74	67	1600
COc1ccc(Nc2ccc3c(c2)[C@@]24CCCC[C@H]2[C@@H](C3)N(CC2CC2)CC4)cc1	1	65	0.026	0.03	1.7
COc1ccc(Nc2ccc3c(c2)[C@@]24CCCC[C@H]2[C@@H](C3)N(CC2CCC2)CC4)cc1	1	3	0.61	0.59	19
NCc1cc2c(cc1O)[C@@]13CCCC[C@H]1[C@@H](C2)N(CC1CCC1)CC3	0.5		290	140	> 10000
c1ccc(Nc2ccc3c(c2)[C@@]24CCCC[C@H]2[C@@H](C3)N(CC2CC2)CC4)cc1	0.5	68	0.08	0.047	5.4
CCN(CCCCN(CC)Cc1cc2c(cc1O)[C@@]13CCCC[C@H]1[C@@H](C2)N(CC1CCC1)CC3)Cc1cc2c(cc1O)[C@@]13CCCC[C@H]1[C@@H](C2)N(CC1CCC1)CC3	0.3	7	160	44	1100
O=C(Nc1ccc(I)cc1)Nc1ccc2c(c1)[C@@]13CCCC[C@H]1[C@@H](C2)N(CC1CCC1)CC3	0.5	4	24	28	250
Oc1cc2c(cc1C(O)CCCCCCCCCCC(O)c1cc3c(cc1O)[C@@]14CCCC[C@H]1[C@@H](C3)N(CC1CCC1)CC4)C[C@@H]1[C@@H]3CCCC[C@]23CCN1CC1CCC1 (mixture of isomers)	1	24	35	31	730
CN1CC[C@]23CCCC[C@H]2[C@H]1Cc1ccc(NC(=O)Nc2ccccc2)cc13	31	29	11	340	320
